Measurements pooled from the literature.
Each line is one published result; the experiments were not run side by side.
Read-out: cell growth or viability

CCOC(=O)c1nn(-c2cccc(Cl)c2)/c(=N/N=C(\C)c2ccc(NC(=O)c3ccc(Cl)cc3)cc2)s1
viability (MCF7; MTT; 1.25 µM): 3.36%

CC(=NNC(=S)Nc1ccccc1)c1ccc(Nc2nnc(-c3ccc(Cl)cc3)c3ccccc23)cc1
cell death (MCF7; MTT; 0.625 µM): 43%

CCOC(=O)c1nn(-c2cccc(Cl)c2)/c(=N/N=C(\C)c2ccc(NC(=O)c3ccccc3)cc2)s1
viability (MCF7; MTT; 0.312 µM): 6.34%

C=CC(=O)NC1CCN(c2ncc3ncnc(Nc4ccc(Oc5ccc6c(c5)ncn6C)c(C)c4)c3n2)CC1
EC50 (SW-620): 82.4 nM

CC(=O)Nc1ccc(/C(C)=N/N=c2\sc(C(C)=O)nn2-c2ccc(C)cc2)cc1
viability (MCF7; MTT; 0.312 µM): 99.7%

COc1ccc(CNC[C@](O)(COCc2ccc(F)cc2)[C@@H]2CC[C@@H](C)C[C@H]2OCc2ccc(F)cc2)cc1
inhibition (MCF7; MTT; 10 µM; 72 h): 97.7%

O=C(Nc1ccc(Oc2nnc(-c3ccc(Cl)cc3)c3ccccc23)cc1)c1ccccc1
viability (MCF7; MTT; 0.625 µM; 24 h): 3.76%

COc1ccccc1CNC[C@@](C)(O)[C@@H]1CC[C@@H](C)C[C@H]1OCc1ccccc1
inhibition (MCF7; MTT; 10 µM; 72 h): 46.9%

CC(=O)c1nn(-c2ccc(C)cc2)/c(=N/N=C(\C)c2ccc(NC(=O)c3ccccc3)cc2)s1
viability (MCF7; MTT; 0.625 µM): 4.79%

Cc1c(C(=O)O)ccc2c3n(nc12)[C@@H]1[C@H](C3)N(CC2CC2)[C@@]2(C(=O)Nc3cc(Cl)ccc32)[C@H]1c1cccc(Cl)c1F
GI50 (SJSA-1): 0.31 nM

CC(=NNC(=O)c1ccccc1Cl)c1ccc(Nc2nnc(-c3ccc(Cl)cc3)c3ccccc23)cc1
viability (MCF7; MTT; 0.312 µM; 24 h): 99.9%

COc1ccc(COC[C@@](O)(CNCc2ccccc2)[C@@H]2CC[C@@H](C)C[C@H]2OCc2ccc(OC)cc2)cc1
inhibition (MCF7; MTT; 10 µM; 72 h): 96.2%

O=C(Nc1ccccc1)Nc1ccc(Oc2nnc(-c3ccc(Cl)cc3)c3ccccc23)cc1
cell death (MCF7; MTT; 2.5 µM): 96.7%

C[C@@H]1CC[C@@H]([C@](C)(O)Cn2ccnc2)[C@H](OCc2ccccc2)C1
inhibition (MCF7; MTT; 30 µM; 72 h): 34.6%

CC(=O)c1nn(-c2ccccc2Cl)/c(=N/N=C(\C)c2ccc(NC(=O)c3ccccc3)cc2)s1
viability (MCF7; MTT; 0.156 µM): 9.62%

C=C(COCc1ccc(OC)cc1)[C@@H]1CC[C@@H](C)C[C@H]1OCc1ccc(OC)cc1
inhibition (MCF7; MTT; 30 µM; 72 h): 24%

O=C(Nc1ccc(Oc2nnc(-c3ccc(Cl)cc3)c3ccccc23)cc1)c1cccc([N+](=O)[O-])c1
cell death (MCF7; MTT; 78 nM): 4.29%

C[C@@H]1CC[C@@H]([C@@](C)(O)Cn2cnc3ccccc32)[C@H](OCc2ccccc2)C1
inhibition (MCF7; MTT; 10 µM; 72 h): 55.2%

CC(=NNC(=O)c1ccccc1)c1ccc(Nc2nnc(-c3ccc(Cl)cc3)c3ccccc23)cc1
cell death (MCF7; MTT; 10 µM): 94.1%
